Test results: ChEMBL document CHEMBL4145481, “Synthesis and biological evaluation of novel bavachinin analogs as anticancer agents” (Eur J Med Chem, 2018)
pIC50: −log10 of the molar value. Activity calls are given as the source filed them. No cut-off for these calls is given here.

Assays:
A549 [1] = test: Cytotoxicity against human A549 cells assessed as growth inhibition at 50 uM after 48 hrs by SRB assay relative to control; format: functional; details: A549, 48 h, read-out: GI
How it was run: (§1)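 SRB growth-inhibition run in RPMI-1640/10% FBS at 37°C, 5% CO₂. Cell lines were seeded (PC-3 7000, MCF-7 8000, A549 7500, HCT-116 7000/well) and attached 24 h. The treatment series included 50 μM, with 48 h exposure. Cells were cold-TCA fixed and stained with 0.4% SRB. Dye was solubilized in 10 mM Tris pH 10.4 and read at 540 nm against untreated control.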

A549 [2] = test: Cytotoxicity against human A549 cells assessed as growth inhibition after 48 hrs by SRB assay; format: functional, cell-based; details: A549, 48 h
How it was run: (§2)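 Cells were grown in RPMI-1640 with 10% FBS and penicillin/streptomycin at 37°C, 5% CO₂. Seeding was PC-3 7000, MCF-7 8000, A549 7500 and HCT-116 7000 cells/well, with 24 h attachment. Cells were exposed to 1, 5, 10, 30 and 50 μM for 48 h, with a 5-fluorouracil reference. Cells were TCA-fixed (1 h, 4°C) and stained with 0.4% SRB. Bound dye was dissolved in 10 mM Tris pH 10.4 and read at 540 nm. IC50 came from the concentration-response.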

HCT-116 [3] = test: Induction of mitochondrial membrane potential loss in human HCT116 cells after 24 hrs by rhodamine123 staining based fluorescence microscopic analysis; format: functional, cell-based
How it was run: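 Cells were seeded at 1×10^6/1.5 mL/well and treated 24 h at 3.6, 7.2 and 14.4 μM, with 5-FU at 5 μM as reference. Rhodamine-123 (10 nM) was added for the final 1 h. After a PBS wash, fluorescence was imaged by microscopy.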

MCF7 [4] = test: Cytotoxicity against human MCF7 cells assessed as growth inhibition at 50 uM after 48 hrs by SRB assay relative to control; format: functional; details: MCF7, 48 h, read-out: GI; how it was run: as §1
HCT-116 [5] = test: Antimigratory activity against human HCT116 cells assessed as inhibition of wound closure up to 24 hrs by wound scratch assay; format: functional, cell-based
How it was run: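 HCT-116 cells were plated at 8×10^5/well and grown to 70–80% confluence, then serum-starved 24 h. The monolayer was scratched with a pipette tip and treated at 3.6, 7.2 and 14.4 μM for 24 h. Wounds were imaged at 0 and 24 h (20x). Percent wound closure was computed from wound areas relative to control; means ± SD, n = 3.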

HCT-116 [6] = test: Induction of apoptosis in human HCT116 cells assessed as PARP cleavage at 3.6 uM after 24 hrs by Western blot analysis; format: functional, cell-based
How it was run: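 HCT-116 cells were treated 24 h at 3.6, 7.2 and 14.4 μM. RIPA whole-cell lysates with protease/phosphatase inhibitors were BCA-quantified. Equal protein was run on 10% SDS-PAGE and transferred to PVDF, then blocked with 5% BSA/TBST for 1 h. Blots were probed with anti-PARP (1:1000) and β-actin (1:500, loading control) plus HRP secondaries. The read-out was the 89 kDa cleaved fragment.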

MCF7 [7] = test: Cytotoxicity against human MCF7 cells assessed as growth inhibition after 48 hrs by SRB assay; format: functional, cell-based; details: MCF7, 48 h; how it was run: as §2
HCT-116 [8] = test: Induction of morphological changes in human HCT116 cells assessed as cell shrinkage after 24 hrs by phase contrast microscopic analysis; format: functional, cell-based
How it was run: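 HCT-116 cells were exposed 24 h to 3.6, 7.2 and 14.4 μM, alongside an untreated control. Morphology was photographed by phase contrast microscopy at 20x.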

HCT-116 [9] = test: Anticlonogenic activity against human HCT116 cells incubated for 24 hrs measured up to 14 days by crystal violet staining-based assay; format: functional, cell-based
How it was run: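 HCT-116 cells (8x10^4/mL/well) were treated 24 h at 3.6, 7.2 and 14.4 μM. They were then trypsinized and re-seeded at 1000 cells/well, and grown about 14 days to colonies of >50 cells. Colonies were fixed in 4% formaldehyde and stained with 0.5% crystal violet. Colony number was expressed relative to untreated control, with 5-fluorouracil as reference; means ± SD, n = 3.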

PC-3 [10] = test: Cytotoxicity against human PC3 cells assessed as growth inhibition at 50 uM after 48 hrs by SRB assay relative to control; format: functional; details: PC-3, 48 h, read-out: GI; how it was run: as §1
HCT-116 [11] = test: Cytotoxicity against human HCT116 cells assessed as growth inhibition at 50 uM after 48 hrs by SRB assay relative to control; format: functional; details: HCT-116, 48 h, read-out: GI; how it was run: as §1
HCT-116 [12] = test: Cytotoxicity against human HCT116 cells assessed as growth inhibition after 48 hrs by SRB assay; format: functional, cell-based; details: HCT-116, 48 h; how it was run: as §2
PC-3 [13] = test: Cytotoxicity against human PC3 cells assessed as growth inhibition after 48 hrs by SRB assay; format: functional, cell-based; details: PC-3, 48 h; how it was run: as §2
HepG2 = test: Cytotoxicity against human HepG2 cells; format: functional, cell-based

Row | SMILES | inhibition of growth at 50 µM (A549 [1]) | pIC50 (A549 [2]) | Activity (HCT-116 [3]) | inhibition of growth at 50 µM (MCF7 [4]) | inhibition (HCT-116 [5]) | Activity (HCT-116 [6]) | pIC50 (MCF7 [7]) | Activity (HCT-116 [8]) | Activity (HCT-116 [9]) | inhibition of growth at 50 µM (PC-3 [10]) | inhibition of growth at 50 µM (HCT-116 [11]) | pIC50 (HCT-116 [12]) | pIC50 (PC-3 [13]) | pIC50 (HepG2)
1 | COc1ccc([C@@H]2C/C(=N/OCc3cn(-c4ccc(C(N)=O)cc4)nn3)c3cc(CC=C(C)C)c(OC)cc3O2)cc1 | 100% | 5.11 | Dose-dependent effect | 100% | Dose-dependent effect | Active | 4.93 | Dose-dependent effect | Dose-dependent effect | 100% | 100% | 5.15 | 4.79 | –
2 | COc1cc2c(cc1CC=C(C)C)C(=O)C[C@@H](c1ccc(OC3O[C@H](CO)[C@@H](O)[C@H](O)[C@H]3O)cc1)O2 (some centres undefined) | – | – | – | – | – | – | – | – | – | – | – | – | – | 4.31
